From PubChem BioAssay
The source made the active and inactive calls.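 Rule for the calls, unless noted: active = viability at or under a set limit in both replicates, limit being median viability minus 3 SD (cut at about 48% in these data, passing the limit was not always enough); inconclusive = at or under the limit in just one replicate; inactive = at or above the limit in both replicates.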

Legend:
[1] = Her2 expression decrease, cell viability multiplex – SKBR3 breast tumor cells, AlphaScreen, ATP viability, primary screen (AID 461;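 active = Her2 level under about 52% in both replicate screens, with viability over 70% of control, limit read from the data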;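 for Her2 level: lower value means less Her2 protein in the cells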;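 for viability: percent of carrier control wells set as 100% viability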); conditions: SKBR3 Her2 protein level, 18-24 h, measured here: SKBR3 viability, ATP luminescence, at 10 µM
[2] = biological target: Receptor tyrosine-protein kinase erbB-2 (Homo sapiens) (UniProt P04626); assay: as above; conditions: 18-24 h, at 10 µM, stronger effect = lower value
Chain of Receptor tyrosine-protein kinase erbB-2 (Homo sapiens) (P04626 whole entry, looked up): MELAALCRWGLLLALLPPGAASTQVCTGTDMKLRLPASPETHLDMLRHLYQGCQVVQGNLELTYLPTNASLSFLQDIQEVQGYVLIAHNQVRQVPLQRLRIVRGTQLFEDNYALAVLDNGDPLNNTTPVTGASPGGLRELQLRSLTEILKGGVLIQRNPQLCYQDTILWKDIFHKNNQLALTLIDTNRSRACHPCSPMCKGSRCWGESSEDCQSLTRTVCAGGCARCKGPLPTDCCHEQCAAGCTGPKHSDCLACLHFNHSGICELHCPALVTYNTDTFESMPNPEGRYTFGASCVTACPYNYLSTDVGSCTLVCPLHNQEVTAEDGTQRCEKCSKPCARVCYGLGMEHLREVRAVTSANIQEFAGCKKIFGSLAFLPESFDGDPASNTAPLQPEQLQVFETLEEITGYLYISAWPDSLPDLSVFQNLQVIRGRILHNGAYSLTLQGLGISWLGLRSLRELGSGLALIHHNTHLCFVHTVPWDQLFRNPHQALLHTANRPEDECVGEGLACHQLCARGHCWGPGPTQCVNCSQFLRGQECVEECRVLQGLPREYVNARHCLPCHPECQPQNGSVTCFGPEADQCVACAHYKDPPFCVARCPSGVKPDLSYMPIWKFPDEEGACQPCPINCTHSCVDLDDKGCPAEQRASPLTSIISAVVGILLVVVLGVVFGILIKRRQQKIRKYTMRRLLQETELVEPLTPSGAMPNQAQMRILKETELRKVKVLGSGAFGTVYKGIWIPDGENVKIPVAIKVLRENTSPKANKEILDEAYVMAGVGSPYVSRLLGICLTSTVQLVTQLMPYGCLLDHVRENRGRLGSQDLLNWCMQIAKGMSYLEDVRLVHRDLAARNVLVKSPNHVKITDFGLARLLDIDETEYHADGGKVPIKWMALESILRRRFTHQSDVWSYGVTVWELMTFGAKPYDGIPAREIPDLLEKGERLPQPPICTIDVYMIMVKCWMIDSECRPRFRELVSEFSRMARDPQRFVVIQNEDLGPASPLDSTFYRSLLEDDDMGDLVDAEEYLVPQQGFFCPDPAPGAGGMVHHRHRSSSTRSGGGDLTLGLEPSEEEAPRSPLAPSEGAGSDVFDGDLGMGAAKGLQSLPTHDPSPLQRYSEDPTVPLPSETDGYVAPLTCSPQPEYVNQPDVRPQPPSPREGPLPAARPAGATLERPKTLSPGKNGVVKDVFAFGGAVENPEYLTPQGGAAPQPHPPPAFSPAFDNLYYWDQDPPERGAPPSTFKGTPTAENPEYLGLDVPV

[3] = reduced viability of SK-BR-3 breast cancer cells – cell-based, 24 h, human, pilot screen (AID 572;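 active = viability at or below 10% of carrier control in both of two separate runs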;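 note: compound exposure lasted between 18 and 24 h rather than exactly 24 h; 100% = carrier-treated control wells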); conditions: SK-BR-3 viability, CellTiter-Glo luminescence, at 10 µM, stronger effect = lower value
[4] = HUVEC growth inhibition – cell-based, human, primary screen (AID 575;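 active = viability at or below 30% in both replicate assays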;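 note: 100% = median of untreated cell wells with 0.1% DMSO on each plate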); conditions: HUVEC proliferation, CellTiter-Glo luminescence, 72 h; at 10 µM; stronger effect = lower value
How it was run: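 System – primary HUVEC, no more than 12 passages · Medium – Low-serum (2% FBS) EBM, supplemented · Times – 72 h exposure, 37 °C, 5% CO2, 30 min RT equilibration · Measured by – luminescent ATP assay · Read-out – % viability relative to median vehicle-well signal on each plate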

[5] = H69AR cell proliferation blockers – human, duplicate replicates, primary screen (AID 580); conditions: H69AR lung tumor cells viability, ATP luminescence, 72 h; at 10 µM; stronger effect = lower value;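 note: 100% = mean luminescence of untreated wells and 0% = no signal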
[6] = MRP1 drug-resistance reversers in H69AR cells – cell-based, doxorubicin co-treatment, pilot screen (AID 601;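 active = viability loss from added drug above about 55%, and viability with drug at most 40%, in both replicates, limit read from the data, passing the limit was not always enough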); conditions: CellTiter-Glo, 72 h, at 10 µM; for differential viability (reversal): stronger effect = higher value
[7] = yeast transport mutant growth inhibition pilot in 384-well plates, post-Golgi transport modulator project (AID 636; in the data active = inhibition above about 31%); conditions: absorbance 615 nm, about 18 h, stronger effect = higher value
[8] = growth suppression of yeast trafficking mutant, preliminary HTS, modulators of trafficking downstream of Golgi apparatus project, 1536-format plate, OD 615 nm (AID 637; in the data active = inhibition above about 30%); conditions: yeast transport mutant growth, absorbance 615 nm, 18 h; stronger effect = higher value
[9] = H69AR cells + 2 uM doxorubicin, measured here: viability with 2 uM doxorubicin, stronger effect = lower value
[10] = H69AR cells, compound alone cytotoxicity

Compound | viability [1] [%] | Her2 level [2] | viability [3] | viability [4] | viability [5] | differential viability (reversal) ([6]; H69AR cells + 2 uM doxorubicin) | viability [6, 9] [%] | viability [6, 10] [%] | inhibition [7] | inhibition [8]
CCOC(=O)C1=C(C)N=C2SCCC(=O)N2C1c1cc(Br)ccc1OC (stereo not given) | 94.5 | 91% (inactive) | 94.5% (inactive) | 107% (inactive) | 92% (inactive) | 1.69% (inactive) | 90.3 | 92 | -7.67% (inactive) | 0% (inactive)
CCCn1c(C)cc(C(=O)COc2ncnc3sccc23)c1C | 89 | 98.5% (inactive) | 89% (inactive) | 74.1% (inactive) | 63.8% (inactive) | -18.6% (inactive) | 82.3 | 63.8 | 1.3% (inactive) | -11.8% (inactive)
O/N=C/c1ccc(OCC(O)COc2ccc(/C=N/O)cc2)cc1 | 89.5 | 112% (inactive) | 89.5% (inactive) | 75.9% (inactive) | 90.1% (inactive) | -1.19% (inactive) | 91.3 | 90.1 | -1.54% (inactive) | 4.83% (inactive)
Cc1cc(C)n2cc(CSCc3ccco3)nc2n1 | 97 | 83% (inactive) | 97% (inactive) | 113% (inactive) | 95.2% (inactive) | 8.73% (inactive) | 86.4 | 95.2 | -7.16% (inactive) | 0.83% (inactive)
CCCCSc1nc2c(cnn2-c2ccc(Cl)cc2)c(=O)[nH]1 | 93 | 83.5% (inactive) | 93% (inactive) | 85.5% (inactive) | 75.1% (inactive) | 2.96% (inactive) | 72.1 | 75.1 | -4.93% (inactive) | 7.38% (inactive)
CCOC(=O)CSc1nnc([C@H](CC(C)C)NC(=O)OC(C)(C)C)o1 | 109 | 106% (inactive) | 109% (inactive) | 94% (inactive) | 94.6% (inactive) | -0.88% (inactive) | 95.5 | 94.6 | -3.6% (inactive) | -3.71% (inactive)
Cc1cccc(Cn2c(=O)n(Cc3ccco3)c(=O)c3ccccc32)c1 | 87 | 97.5% (inactive) | 87% (inactive) | 100% (inactive) | 92.5% (inactive) | -9.65% (inactive) | 102 | 92.5 | -2.11% (inactive) | 1.15% (inactive)
Cc1ccc(SCc2[nH]nc3c2C(c2ccc(C)o2)C(C#N)=C(N)O3)cc1 (stereo not given) | 91 | 88% (inactive) | 91% (inactive) | 74.3% (inactive) | 76.8% (inactive) | -5.55% (inactive) | 82.4 | 76.8 | -7.03% (inactive) | 2.06% (inactive)
COc1cccc(NC(=O)Cc2nnc(SCC(=O)c3ccccc3)n2C)c1 | 92 | 83.5% (inactive) | 92% (inactive) | 85% (inactive) | 68.1% (inactive) | 8.65% (inactive) | 59.4 | 68.1 | -2.24% (inactive) | -3.49% (inactive)
CCCOC(=O)CSc1nc(N)c(C#N)c(CC)c1C#N | 99.5 | 116% (inactive) | 99.5% (inactive) | 105% (inactive) | 94.6% (inactive) | 0.73% (inactive) | 93.9 | 94.6 | 2% (inactive) | 0.16% (inactive)
CCn1cc(C2=NCC(C)O2)c2ccccc21 (stereo not given) | 96.5 | 83% (inactive) | 96.5% (inactive) | 74.8% (inactive) | 93.5% (inactive) | 3.18% (inactive) | 90.3 | 93.5 | -5.54% (inactive) | -0.32% (inactive)
CC(C)C(NC(=O)c1ccco1)C(=O)NCC(c1ccco1)N1CCCCC1 (stereo not given) | 96.5 | 94.5% (inactive) | 96.5% (inactive) | 94.8% (inactive) | 93.9% (inactive) | 18.1% (inactive) | 75.8 | 93.9 | -2.97% (inactive) | -0.32% (inactive)
CC12CN3CC(C)(CN(C1)C3c1ccc(Br)cc1)C2 (stereo not given) | 99 | 97% (inactive) | 99% (inactive) | 99.2% (inactive) | 102% (inactive) | 12.9% (inactive) | 89.4 | 102 | -2.63% (inactive) | 2.46% (inactive)
CCCCCC(=O)N1CC2(CC)CN(C(=O)CCCCC)CC(CC)(C1)C2=O | 89 | 124% (inactive) | 89% (inactive) | 91.7% (inactive) | 83.3% (inactive) | -6.35% (inactive) | 89.7 | 83.3 | 0.51% (inactive) | -7.33% (inactive)
CC(C)COC(=O)N(C)c1ccc(C(O)(C(F)(F)F)C(F)(F)F)cc1 | 102 | 95% (inactive) | 102% (inactive) | 93.1% (inactive) | 89.8% (inactive) | 3.42% (inactive) | 86.4 | 89.8 | -2.57% (inactive) | -8.57% (inactive)
CCOC(=O)c1ccc(N2C(=O)CC(NC3CCN(C(=O)c4ccc(F)cc4)CC3)C2=O)cc1 (stereo not given) | 102 | 126% (inactive) | 102% (inactive) | 103% (inactive) | 110% (inactive) | 14% (inactive) | 96 | 110 | 1.45% (inactive) | -5% (inactive)
CC1NC(=O)NC1CCCCCC(=O)NCCc1ccccc1 (stereo not given) | 112 | 80% (inactive) | 112% (inactive) | 90.4% (inactive) | 93.3% (inactive) | 7.38% (inactive) | 85.9 | 93.3 | -5.07% (inactive) | 0.79% (inactive)
Cc1ccc(-c2nnn(CC(=O)N(Cc3ccco3)C(C(=O)NC(C)(C)C)c3cccs3)n2)o1 (stereo not given) | 119 | 81% (inactive) | 119% (inactive) | 89.1% (inactive) | 95.9% (inactive) | 6.13% (inactive) | 89.8 | 95.9 | 0.4% (inactive) | -4.1% (inactive)
O=C(CSc1nnc2ccccn12)NCCN1C(=O)CSC1=O | 134 | 85.5% (inactive) | 134% (inactive) | 92.5% (inactive) | 105% (inactive) | 11.8% (inactive) | 93.6 | 105 | -3.64% (inactive) | -0.32% (inactive)
CCOC(=O)/N=C(/NC(=O)Nc1ccc(C(=O)OCC)cc1)OC | 99.5 | 75.5% (inactive) | 99.5% (inactive) | 83.7% (inactive) | 96.5% (inactive) | 14.8% (inactive) | 81.8 | 96.5 | -5.54% (inactive) | 5.4% (inactive)
CN(C)/C=C(\C#N)c1nc2ccccc2[nH]1 | 85 | 90% (inactive) | 85% (inactive) | 97.6% (inactive) | 98% (inactive) | 20.9% (inactive) | 77 | 98 | 2.37% (inactive) | -8.36% (inactive)
COc1cccc(OCC(O)CN2CCN(CCO)CC2)c1 (stereo not given) | 92.5 | 96% (inactive) | 92.5% (inactive) | 101% (inactive) | 93.2% (inactive) | 1.65% (inactive) | 91.6 | 93.2 | 1.18% (inactive) | 6.39% (inactive)
C=CCn1c(C)cc(C(=O)CSc2nc3ccccc3o2)c1C | 108 | 72.5% (inactive) | 108% (inactive) | 81.2% (inactive) | 95.6% (inactive) | 10% (inactive) | 85.6 | 95.6 | -2.84% (inactive) | -3.33% (inactive)
CCOC(=O)C1CCCN(c2c(NCc3ccco3)c(=O)c2=O)C1 (stereo not given) | 94 | 108% (inactive) | 94% (inactive) | 83.3% (inactive) | 94.3% (inactive) | 11.7% (inactive) | 82.6 | 94.3 | 2% (inactive) | -6.07% (inactive)
Cc1cccc(N2C(=O)CC(N3CCN(C(=O)c4ccccc4)CC3)C2=O)c1 (stereo not given) | 114 | 104% (inactive) | 114% (inactive) | 90.8% (inactive) | 96.3% (inactive) | 12.7% (inactive) | 83.6 | 96.3 | -5.32% (inactive) | 2.13% (inactive)
O=C(NCc1ccc(F)cc1)C1CCN(C(=O)NCc2ccccc2)CC1 | 115 | 110% (inactive) | 115% (inactive) | 89.8% (inactive) | 101% (inactive) | 6.81% (inactive) | 93.8 | 101 | -3.38% (inactive) | -7.17% (inactive)
O=C(O)CCCCCNc1nc(=S)[nH]c2ccccc12 | 107 | 99% (inactive) | 107% (inactive) | 99.7% (inactive) | 89.3% (inactive) | 10.3% (inactive) | 79 | 89.3 | -5.92% (inactive) | -1.59% (inactive)
C=CCOC(=O)C1=C(C)OC(N)=C(C#N)C1c1ccc2c(c1)OCO2 (stereo not given) | 107 | 90.5% (inactive) | 107% (inactive) | 98.2% (inactive) | 94.5% (inactive) | 7.53% (inactive) | 86.9 | 94.5 | -4.32% (inactive) | -4.44% (inactive)
O=C1CC(c2ccc(F)c(Br)c2)C2=C(CCCC2=O)N1 (stereo not given) | 102 | 85.5% (inactive) | 102% (inactive) | 84.6% (inactive) | 102% (inactive) | 5.7% (inactive) | 96.1 | 102 | -3.95% (inactive) | -4.67% (inactive)
